The source made the active and inactive calls. The calls are words filed in the database; no cut-off is given here.
Tests used:
Leishmania braziliensis [1] = assay: Antileishmanial activity against Leishmania braziliensis MHOM/BR/75/M2904 promastigotes after 72 hrs; format: functional, organism-based; conditions: MHOM/BR/75/M2904, 72 h
Method in brief: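 Exponential-phase promastigotes at 10×10^6/ml in Schneider's medium with 5% FBS were incubated 72 h at 28 °C with compound dilutions from 100 to 1.6. Amphotericin B (31.25–1000 nM) was the positive control and 1% DMSO the negative control. Live parasites were counted in a Neubauer chamber. IC50 came from linear regression, mean ± standard error of three independent triplicate experiments.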

Trypanosoma cruzi [2] = assay: Antitrypanosomal activity against Trypanosoma cruzi Y epimastigotes at 500 uM after 72 hrs; format: functional, organism-based
Trypanosoma cruzi [3] = assay: Antitrypanosomal activity against Trypanosoma cruzi epimastigotes at 500 uM after 72 hrs
Leishmania braziliensis [4] = assay: Antileishmanial activity against Leishmania braziliensis MHOM/BR/75/M2904 amastigotes assessed as reduction in intracellular amastigote after 48 hrs; format: functional, organism-based
Method in brief: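 L. braziliensis axenic amastigotes were made by differentiating stationary-phase promastigotes in Schneider medium with 20% FBS, pH 6.3, at 34 °C for 72 h. J774.A1 cells were infected at 10:1 parasite:cell overnight at 34 °C in RPMI with 20% FBS. Cells were exposed to 1–100 compound for 48 h at 34 °C/5% CO2, Giemsa-stained, and 200 cells counted. Percent inhibition above 25% counted as significant.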

For `COc1ccc(/C=C/C(=O)c2ccccc2)cc1S(=O)(=O)Nc1ccc(Cl)cc1`, the IC50 (Leishmania braziliensis [1]) was 4.6 µM, the Activity (Trypanosoma cruzi [2]) was “inactive” and the Activity (Trypanosoma cruzi [3]) was “inactive”.

With `COc1ccc(/C=C/C(=O)c2ccccc2)cc1` [4-METHOXY CHALCONE] the IC50 (Leishmania braziliensis [1]) was 16.6 µM.

For `COc1ccc(/C=C/C(=O)c2ccccc2)cc1S(=O)(=O)Nc1ccccc1`, the IC50 (Leishmania braziliensis [1]) was 69 µM, the Activity (Trypanosoma cruzi [2]) was “inactive” and the Activity (Trypanosoma cruzi [3]) was “inactive”.

`CCN(CC)S(=O)(=O)c1cc(/C=C/C(=O)c2ccccc2)ccc1OC` was tested, and the IC50 (Leishmania braziliensis [1]) was 5.6 µM, the Activity (Trypanosoma cruzi [2]) was “inactive” and the Activity (Trypanosoma cruzi [3]) was “inactive”.

In the case of `C[C@@H]1[C@H](O)[C@@H](C)/C=C/C=C/C=C/C=C/C=C/C=C/C=C/[C@H](O[C@@H]2O[C@H](C)[C@@H](O)[C@H](N)[C@@H]2O)C[C@@H]2O[C@](O)(C[C@@H](O)C[C@@H](O)[C@H](O)CC[C@@H](O)C[C@@H](O)CC(=O)O[C@H]1C)C[C@H](O)[C@H]2C(=O)O` [AMPHOTERICIN B], the IC50 (Leishmania braziliensis [1]) is reported as 0.3 µM.

With `COc1ccc(/C=C/C(=O)c2ccccc2)cc1S(=O)(=O)N1CCOCC1` the IC50 (Leishmania braziliensis [1]) was 5.9 µM, the Activity (Trypanosoma cruzi [2]) was “inactive” and the Activity (Trypanosoma cruzi [3]) was “inactive”.

In the case of `COc1ccc(/C=C/C(=O)c2ccccc2)cc1S(=O)(=O)N(C)C`, the IC50 (Leishmania braziliensis [1]) is reported as 8.6 µM, the Activity (Trypanosoma cruzi [2]) is reported as “inactive” and the Activity (Trypanosoma cruzi [3]) is reported as “inactive”.

With `COc1ccc(/C=C/C(=O)c2ccccc2)cc1S(=O)(=O)NCc1ccccc1` the Activity (Leishmania braziliensis [4]) was “Active”, the IC50 (Leishmania braziliensis [1]) was 3.5 µM and the Activity (Trypanosoma cruzi [2]) was “inactive”. The Activity (Trypanosoma cruzi [3]) was “inactive”.

`COc1ccc(/C=C/C(=O)c2ccccc2)cc1S(=O)(=O)Nc1ccc(Cl)c(Cl)c1` was tested, and the IC50 (Leishmania braziliensis [1]) was 8.1 µM, the Activity (Trypanosoma cruzi [2]) was “inactive” and the Activity (Trypanosoma cruzi [3]) was “inactive”.

`COc1ccc(NS(=O)(=O)c2cc(/C=C/C(=O)c3ccccc3)ccc2OC)cc1` was tested, and the IC50 (Leishmania braziliensis [1]) was 7.5 µM, the Activity (Trypanosoma cruzi [2]) was “inactive” and the Activity (Trypanosoma cruzi [3]) was “inactive”.

With `N=C(N)c1ccc(OCCCCCOc2ccc(C(=N)N)cc2)cc1` the IC50 (Leishmania braziliensis [1]) was 19.6 µM.

In the case of `COc1ccc(/C=C/C(=O)c2ccccc2)cc1S(=O)(=O)N1CCCC1`, the IC50 (Leishmania braziliensis [1]) is reported as 13 µM, the Activity (Trypanosoma cruzi [2]) is reported as “inactive” and the Activity (Trypanosoma cruzi [3]) is reported as “inactive”.
